# The list is not random: actives were taken first. Their share in the collection is about 1.8%.
# NSD2 inh – NSD2 (human) methyltransferase inhibition | O96028 | NSD2 peptide methylation, AlphaScreen, 120 min | 310,000 compounds, 0.54% hits | AID 743445 | inhibition, % at 12.5 µM; in the data active = inhibition above about 50%
# TDP2 inh – TDP2 (human) inhibition, absorbance primary screen; O95551; recombinant TDP2, T5PNP hydrolysis, p-nitrophenol absorbance 415 nm; inhibition, % at 12.8 µM; 370,000 compounds, 0.34% hits; AID 720702;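 active = inhibition above the mean of all tested compounds plus 3 SD, set per campaign, cut at about 25% in these data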
#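 Assay system: Recombinant human TDP2 | Quantity: 120 nM TDP2 per well | Incubation: 2 h at 37 °C | Signal: Epi absorbance | Evaluation: Percent inhibition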
# CASP6 VEID inh – inhibitors of human caspase-6; purified caspase-6, Z-VEID-R110 cleavage fluorescence; inhibition, % at 12.5 µM; 350,000 compounds, 0.53% hits;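 active = mean inhibition across replicates at least about 35%, with every replicate also reaching that limit, limit read from the data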
# LEDGF integ inh – blocks HIV-1 LEDGF/p75-dependent DNA integration | inhibition, % at 3.7 µM | 370,000 compounds, 0.64% hits | TR-FRET IN-LEDGF/p75 DNA integration, Eu/Cy5;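 active = inhibition above the screen-wide mean plus 3 SD, cut at about 13% in these data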;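 also: signal is the Cy5 over europium emission ratio at 671 and 618 nm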
# UHRF1 MBD2 ctr – UHRF1 methyl-DNA binding inhibition; Q96T88; UHRF1 binding to methylated oligo, TR-FRET; inhibition, % at 4.4 µM; 370,000 compounds, 0.75% hits; AID 687016; in the data active = inhibition above about 21%;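 also: UHRF1 SRA domain binding a hemimethylated CpG hairpin DNA probe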
# Target sequence (Q96T88 whole entry, looked up, the tested form may be a part): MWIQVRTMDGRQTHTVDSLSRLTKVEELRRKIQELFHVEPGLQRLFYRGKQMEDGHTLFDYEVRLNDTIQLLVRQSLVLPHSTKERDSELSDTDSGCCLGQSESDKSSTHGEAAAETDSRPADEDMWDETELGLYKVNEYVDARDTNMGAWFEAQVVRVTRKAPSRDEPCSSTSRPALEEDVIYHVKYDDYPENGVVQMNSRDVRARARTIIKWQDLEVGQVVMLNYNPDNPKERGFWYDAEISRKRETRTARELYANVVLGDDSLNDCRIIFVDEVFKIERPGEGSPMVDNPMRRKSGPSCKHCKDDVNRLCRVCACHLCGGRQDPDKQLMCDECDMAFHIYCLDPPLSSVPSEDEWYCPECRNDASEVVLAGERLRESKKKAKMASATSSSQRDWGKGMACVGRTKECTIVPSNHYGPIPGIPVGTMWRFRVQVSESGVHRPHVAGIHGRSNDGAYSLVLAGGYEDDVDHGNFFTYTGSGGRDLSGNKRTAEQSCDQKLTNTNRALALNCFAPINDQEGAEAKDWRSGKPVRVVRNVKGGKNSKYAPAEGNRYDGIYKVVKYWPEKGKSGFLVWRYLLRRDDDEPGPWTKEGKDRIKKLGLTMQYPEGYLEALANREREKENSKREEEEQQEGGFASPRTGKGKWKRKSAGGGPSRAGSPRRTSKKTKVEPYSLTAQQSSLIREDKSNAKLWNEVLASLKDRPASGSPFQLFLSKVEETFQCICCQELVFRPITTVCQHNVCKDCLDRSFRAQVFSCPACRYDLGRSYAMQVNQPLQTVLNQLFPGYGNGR
# MBD2 inh – inhibitors of human MBD2 binding to methylated oligonucleotide; 370,000 compounds, 0.31% hits; TR-FRET; inhibition, % at 4.4 µM; Q9UBB5; AID 686964; in the data active = inhibition above about 13%
# TDP2 confirm – confirmation of human TDP2 inhibitors. 1,100 compounds, 22% hits. shares compounds with TDP2 inh. recombinant human TDP2, absorbance read-out. AID 743263. inhibition, % at 12.8 µM; in the data active = inhibition above about 25%
# IN multimer up – counter-screen for LEDGF/p75 integration inhibitors: HIV-1 integrase multimerization activators; AID 1053131; shares compounds with LEDGF integ inh; TR-FRET HIV-1 integrase multimerization, biochemical; 2,000 compounds, 17% hits; activation, % at 7.7 µM; in the data active = activation above about 8.9%
# TRFRET interf – optically interferes with TR-FRET readout in LEDGF counter-screen. shares compounds with LEDGF integ inh. 2,000 tested, under 10 active. inhibition, % at 7.7 µM. AID 1053135. TR-FRET optical interference counterscreen, HIV-1 IN multimerization;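 active = inhibition above the mean over all tested compounds plus 3 SD, which no compound reached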
# LEDGF integ conf – LEDGF/p75-dependent HIV-1 integration inhibition, confirmation | shares compounds with LEDGF integ inh | TR-FRET LEDGF/p75-dependent HIV-1 integration, biochemical | inhibition, % at 3.7 µM | 2,000 compounds, 36% hits | AID 1053136; in the data active = inhibition above about 14%
# Hits are given with their value; i = inactive; nt = no result given.
SMILES,NSD2 inh,TDP2 inh,CASP6 VEID inh,LEDGF integ inh,UHRF1 MBD2 ctr,MBD2 inh,TDP2 confirm,IN multimer up,TRFRET interf,LEDGF integ conf
CCc1nnc(N/N=C/c2cc(Br)c(O)cc2O)n1N,i,37,i,50,i,i,i,11,i,i
Nc1nc(N)c2cc(Sc3ccc(Cl)cc3)ccc2n1,i,i,i,i,i,i,nt,nt,nt,nt
O=C1C=C(O)c2cccc(O)c2C1=O,nt,32,77,22,i,i,i,i,i,14
c1ccc(-c2ccc(OCCOCCn3cncn3)cc2)cc1,i,i,nt,i,i,i,nt,nt,nt,nt
COc1ccc(OC)c(C2C(C#N)=C(N)Oc3c2c(C)nn3-c2cccc(Cl)c2)c1 (stereo not drawn),i,82,nt,17,i,i,i,i,i,i
O=S(=O)(Nc1ccc(O)c2ccccc12)c1cccs1,nt,50,53,26,i,i,30,i,i,i
C=CCN1C(=O)[C@@]2(O[C@@H](CCO)[C@H]([Si](C)(C)c3ccc(OC)cc3)[C@H]2C)c2cc(NC(C)=O)ccc21,nt,nt,i,nt,nt,nt,nt,nt,nt,nt
CCc1nnc(N/N=C/c2cccs2)n1N,i,69,nt,44,i,i,i,i,i,i
CCc1nnc(N/N=C\c2ccc(OC(C)=O)c(OC)c2)n1N,nt,54,i,30,i,i,i,i,i,i
CCOc1ccc(Cl)cc1-c1cc(C(=O)NCc2ccccc2)[nH]n1,i,i,i,i,i,i,nt,nt,nt,nt
CCOc1cc(/C=N/Nc2nnc(C)n2N)ccc1OC(C)=O,i,43,i,30,i,i,i,i,i,i
C=CCn1c(NC(=O)c2ccccc2Cl)c(C#N)c2nc3ccccc3nc21,i,79,nt,30,i,18,45,i,i,72
CC(=O)c1c(O)cc(C)n(-c2ccc(F)cc2)c1=O,i,i,i,i,i,i,nt,nt,nt,nt
CN(C)CC(=O)N1[C@@H](C#N)[C@H](c2ccccc2-c2ccccc2F)[C@@H]1CO,nt,nt,i,nt,nt,nt,nt,nt,nt,nt
Cc1[nH]c2ccccc2c1/C=N/Nc1nncn1N,i,74,i,74,i,i,i,i,i,i
COc1ccc(N(C)C(=O)Nc2ccc3nsnc3c2)cc1,i,95,i,56,i,i,i,i,i,i
Cc1cccnc1NC(=O)COc1ccc2oc3c(c2c1)CCCC3,i,i,i,i,i,i,nt,nt,nt,nt
CN(C)c1ccc(C=Nc2ccc(N(C)C)cc2)cc1,i,28,nt,35,i,i,i,i,i,i
CN(C(=S)Nc1cccnc1)c1ccc(O)cc1,i,30,i,29,i,i,i,i,i,i
CC1=NN(c2ccc(C)c(C)c2)C(=O)C1C(c1cccc(O)c1)C1C(=O)N(c2ccc(C)c(C)c2)N=C1C (stereo not drawn),i,80,nt,42,i,i,i,i,i,i
O=C1C=C(NCCc2cc(Br)c(O)c(Br)c2)C(=O)c2ncccc21,137,48,96,28,i,i,60,16,i,75
Nc1ccc(Br)c2cccnc12,99,47,i,54,i,i,41,i,i,53
CC(=O)N1[C@H](CN(C)C(=O)C2CCC2)[C@@H](c2ccccc2)[C@@H]1CO,nt,nt,i,nt,nt,nt,nt,nt,nt,nt
COc1cc(-c2ccc3c(=O)c4ccccc4n(C)c3c2)cc(OC)c1OC,nt,i,i,i,i,i,nt,nt,nt,nt
COc1ccc(/C=C/C(=O)NCc2cccnc2)cc1,i,i,i,i,i,i,nt,nt,nt,nt
SMILES,NSD2 inh,TDP2 inh,CASP6 VEID inh,LEDGF integ inh,UHRF1 MBD2 ctr,MBD2 inh,TDP2 confirm,IN multimer up,TRFRET interf,LEDGF integ conf
CC(C)N(C(=O)Nc1ccc2nsnc2c1)C(C)C,104,88,100,51,i,i,61,i,i,75
Cc1cc(=O)n(-c2ccc(O)cc2)[nH]1,i,56,nt,19,i,i,i,i,i,i
COc1ccccc1N1CCN(C(=O)COc2cc(C)ccc2C)CC1,i,i,i,i,i,i,nt,nt,nt,nt
O=c1[nH]c(-[n+]2ccccc2)c(/C=N/NC([S-])=Nc2ccccc2)s1,i,i,i,i,i,i,nt,nt,nt,nt
N#CCCn1[nH]c(-c2ccccc2)cc1=O,i,85,nt,27,i,i,i,i,i,i
O=C(NC1CCCC1)C(c1cccnc1)N(C(=O)c1csnn1)C1CC1 (stereo not drawn),i,i,nt,i,i,i,nt,nt,nt,nt
O=[n+]1cc(-c2ccc(Cl)cc2)n([O-])c2c1CCC2,i,i,i,i,i,i,nt,nt,nt,nt
COc1ccccc1CNC(=O)C[C@H]1CC[C@H]2[C@@H](COC[C@H](O)CN2C(=O)Nc2ccc(C(F)(F)F)cc2)O1,nt,nt,i,nt,nt,nt,nt,nt,nt,nt
COc1cc(C2C(C#N)=C(N)Oc3c2c(-c2ccccc2)nn3-c2ccccc2)cc(OC)c1OC (stereo not drawn),i,80,nt,19,i,i,i,i,i,i
CCc1nnc(N/N=C/c2ccc(O)c(OC)c2)n1N,i,79,i,55,i,i,i,i,i,i
CC(C)c1ccc(NC(=S)NN2CCOCC2)cc1,i,i,i,i,i,i,nt,nt,nt,nt
COc1ccc(CCNC(=O)COc2ccc([N+](=O)[O-])cc2)cc1,i,i,i,i,i,i,nt,nt,nt,nt
CCc1nnc(N/N=C/c2c(Cl)cccc2Cl)n1N,i,60,nt,49,i,i,i,i,i,i
CCOC(=O)c1[nH]c2c(c1C)C(=O)CC(c1ccco1)C2 (stereo not drawn),nt,i,i,i,i,i,nt,nt,nt,nt
Cc1ccccc1-c1cc2c(nn1)-c1ccccc1C2=O,i,63,nt,61,i,i,50,i,i,40
O=C1C(O)=C(O)C(=O)c2ccccc21,nt,57,i,16,i,i,72,i,i,41
COC(=O)C1=C(C)NC(=S)NC1c1ccc(-c2cccc(Cl)c2)o1 (stereo not drawn),i,i,nt,i,i,i,nt,nt,nt,nt
Cc1cccc(NC2=C(NCCO)C(=O)c3ccccc3C2=O)c1,i,58,92,20,i,i,i,i,i,i
COc1cccc(C#Cc2ccc([C@@H]3[C@@H](CO)N4C(=O)CN(S(=O)(=O)c5ccccc5C)C[C@@H]34)cc2)c1,nt,nt,i,nt,nt,nt,nt,nt,nt,nt
N#Cc1c(-c2ccco2)nc(SCC(=O)Nc2cccc(Cl)c2)[nH]c1=O,i,i,nt,i,i,i,nt,nt,nt,nt

# Screening results (PubChem)
